Data set [1] has as its system HeLa. The experiment in a line: Cytotoxicity against human HeLa cells assessed as reduction in cell viability incubated for 72 hrs under normoxia condition by MTT assay. In kind it is cell-based. A digest of the protocol: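 HeLa cells, 5 × 10^3 per well, exposed 72 h at 37 °C in RPMI-1640 to a range of concentrations (compounds from 10 mM DMSO stocks). MTT (5 mg/mL in PBS) added for a further 2 h, formazan dissolved in DMSO, absorbance read at 595 nm. IC50 taken from semilogarithmic dose–response plots. Top concentration capped at 10 or 30 μM where solubility was poor.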
In general terms: Formazan colour is commonly taken as a measure of viable cells.

A short description of data set [2]: Solubility of the compound. In kind it is physicochemical.
For data set [3], the target named is Luciferin 4-monooxygenase (Photinus pyralis) (UniProt P08659). The experiment in a line: Inhibition of recombinant firefly luciferase at 1 uM incubated for 10 mins at 37 degree C by luminometric method. Put shortly:
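Recombinant firefly luciferase (20 ng/µL stock in PBS) mixed with compound in DMSO/PBS and incubated 10 min at 37 °C. Luciferase assay reagent was then added and light emission read on a luminometer. Compound tested at 1 μM.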

Data set [4] deals with HeLa. The experiment in a line: Inhibition of hypoxia-induced HIF1alpha accumulation in human HeLa cells at 1 to 30 uM incubated for 12 hrs under 1% O2 condition by Western blot analysis. The data set is classed as functional, cell-based. Put shortly:
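Lysates separated by SDS-PAGE, blotted to PVDF and probed with anti-HIF-1α and anti-tubulin antibodies. Detection used HRP-conjugated secondary antibody and chemiluminescent imaging.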

Data set [5] concerns HeLa. The experiment in a line: Effect on HIF1alpha mRNA level in human HeLa cells at 30 uM incubated for 12 hrs under 1% O2 condition by qRT-PCR analysis. In kind it is functional, cell-based. Put shortly:
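HeLa cells, 1 × 10^6 per well, held 12 h with or without compound under normoxia or hypoxia. Total RNA extracted with a column kit. 1.0 µg RNA reverse transcribed with random primers, dNTPs and M-MLV at 40 °C for 50 min, then HIF-1α mRNA measured by RT-PCR.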

The source made the active and inactive calls. The calls are words filed in the database; no cut-off is given here.

Luciferin 4-monooxygenase (Photinus pyralis), sequence (P08659 whole entry): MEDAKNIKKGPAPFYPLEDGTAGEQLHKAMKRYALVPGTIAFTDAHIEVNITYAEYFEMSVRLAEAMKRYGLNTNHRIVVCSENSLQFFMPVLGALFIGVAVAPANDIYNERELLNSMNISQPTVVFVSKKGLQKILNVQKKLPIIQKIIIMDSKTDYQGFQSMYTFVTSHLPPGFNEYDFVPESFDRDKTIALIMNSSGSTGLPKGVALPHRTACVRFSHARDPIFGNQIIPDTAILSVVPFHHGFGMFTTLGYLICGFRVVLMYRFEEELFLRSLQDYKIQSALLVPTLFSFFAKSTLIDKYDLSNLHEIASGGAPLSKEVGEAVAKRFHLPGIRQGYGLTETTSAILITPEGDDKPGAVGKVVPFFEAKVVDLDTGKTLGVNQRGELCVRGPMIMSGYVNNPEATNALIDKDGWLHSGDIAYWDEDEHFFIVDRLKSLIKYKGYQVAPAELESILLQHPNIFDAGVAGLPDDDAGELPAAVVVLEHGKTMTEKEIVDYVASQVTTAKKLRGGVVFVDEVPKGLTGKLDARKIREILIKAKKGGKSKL

For `O=C1c2ccccc2-c2cnn(-c3ccc(C(F)(F)F)cc3)c21`, the IC50 (usually the concentration that inhibits the measured activity by half) in data set [1] was above 100 µM.

In the case of `O=C1c2ccccc2-c2cnn(-c3ccc(O)cc3)c21`, in data set [1], the 50% inhibitory concentration (IC50) was 2.2 µM.

Regarding `O=C1c2ccccc2-c2cn[nH]c21`, the IC50 in data set [1] is above 30 µM. The solubility (commonly the concentration that dissolves in the medium under given conditions) in data set [2] is above 30 µM.

For `Cn1ncc2c1C(=O)c1ccccc1-2`, the IC50 in data set [1] came out at 49 µM.

As for `OCc1ccc(-c2nn(Cc3ccccc3)c3ccccc23)o1`, in data set [1], the IC50 turned out to be 56 µM.

In the case of `COc1ccc(-n2ncc3c2C(=O)c2ccccc2-3)cc1`, the IC50 in data set [1] was above 10 µM. The inhibition result in data set [3] is “Active”. Also, in data set [2], the solubility was above 10 µM.

With `O=C1c2ccccc2-c2cnn(-c3ccccc3)c21`, the IC50 in data set [1] was above 10 µM. This molecule also registered a solubility in data set [2] above 10 µM.

With `Cc1ccc(-n2ncc3c2C(=O)c2ccccc2-3)cc1`, in data set [1], the IC50 was above 10 µM. For the same molecule, in data set [3], the inhibition result was “inactive”. In data set [4], the inhibition entry is “Active”. The outcome in data set [5] was inactive. In addition, the solubility in data set [2] was above 10 µM.

In the case of `Cc1nn(-c2ccccc2)c2c1-c1ccccc1C2=O`, the IC50 in data set [1] is above 30 µM. This molecule also yielded a solubility in data set [2] above 30 µM.

Consider `O=C1c2ncccc2-c2cnn(-c3ccccc3)c21`, for which the IC50 in data set [1] came to 52 µM.

(Values after ChEMBL document CHEMBL4613216, “Design, synthesis, and evaluation of indeno[2,1-c]pyrazolones for use as inhibitors against hypoxia-inducible factor (HIF)-1 transcriptional activity” (Bioorg Med Chem, 2020).)
